Assay outcomes: PubChem, Broad Institute
Shown are actives, neighbours in structure and some others; about 4% of the full set was active somewhere.
rRNA inh HTS: inhibitors of bacterial rRNA selective over humanized ribosomes. E. coli WT GFP vs humanized-ribosome RFP mutants, fluorescence, 24 h; hits give low values; DMSO median 0, no signal -100. GFP signal change (wild-type ribosome), % (concentration not given with the values). actives 1.6% (n = 350,000);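 active = significant combined selectivity score with lowered wild-type GFP, culture density cut under 30%, mutant RFP and density less affected; inactive = any of these conditions unmet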
FN deposit inh: fibronectin deposition inhibition; AH1F fibroblasts, Alexa488-fibronectin deposition fluorescence, overnight; AID 743247; inhibition, % at 12.6 µM; actives 0.086% (n = 350,000);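 active = mean inhibition across replicates of 30% or more, regardless of how many single replicates reach that level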;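 also: positive control wells lacked labelled fibronectin entirely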
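Assay system: AH1F fibroblast monolayer, labelled fibronectin deposition. Amount: 10000 cells per well. Also added: labelled fibronectin 24 nM. Compound: single-point pinned compound. Incubation: cell attachment 1 h, compound and FN exposure overnight. Detection: fluorescence after three HBSS washes, excitation 485 nm, emission 525 nm. Read-out: inhibition of fibronectin deposition signal.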
C2C12 statin: protects C2C12 myotubes from simvastatin toxicity. ATP luminescence, 48 h; scaled: DMSO 0, geranylgeraniol control 100. rescue of ATP level, % at 7.49 µM. actives 0.78% (n = 330,000);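 active = mean ATP rescue above about 67%, or every replicate alone reaching that limit, limit read from the data, passing the limit was not always enough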;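 also: myotubes were challenged with 10 µM simvastatin during compound exposure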
FGF22 binding: shifts melting point of recombinant human FGF22 | recombinant FGF22 thermal shift, SYPRO orange fluorescence; percent of sucrose octasulfate shift, DMSO zero | activity (Tm shift, normalised), % at 9.99 µM | actives 1.5% (n = 340,000);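 active = mean Tm shift, scaled 0 neutral to 100 positive control, at about 1.3% or above, every replicate too, limit read from the data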
Target sequence (Q9HCT0 whole entry, looked up): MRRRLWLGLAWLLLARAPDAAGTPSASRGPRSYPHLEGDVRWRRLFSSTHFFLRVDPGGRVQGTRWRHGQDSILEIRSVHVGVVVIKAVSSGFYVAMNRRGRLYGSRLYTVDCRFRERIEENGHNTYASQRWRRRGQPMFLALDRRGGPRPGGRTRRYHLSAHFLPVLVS
SIRT5 block: sirtuin-5 (human) deacylase inhibition. actives 1.1% (n = 330,000). inhibition, % at 15 µM. Q9NXA8. Purified SirT5, succinyl-peptide AMC, trypsin-coupled fluorescence; in the data active = inhibition above about 15%
Target sequence (Q9NXA8 whole entry, looked up): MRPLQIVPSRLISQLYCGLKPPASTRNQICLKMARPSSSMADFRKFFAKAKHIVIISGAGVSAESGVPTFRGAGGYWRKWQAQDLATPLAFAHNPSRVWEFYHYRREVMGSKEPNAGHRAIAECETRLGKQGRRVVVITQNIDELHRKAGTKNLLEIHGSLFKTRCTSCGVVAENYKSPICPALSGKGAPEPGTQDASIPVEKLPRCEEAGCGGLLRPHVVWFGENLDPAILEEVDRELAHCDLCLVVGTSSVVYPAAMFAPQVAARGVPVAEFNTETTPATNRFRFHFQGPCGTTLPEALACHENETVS
E-sel inducer: induces E-selectin expression in human endothelial cells; P16581; HUVEC E-selectin immunofluorescence imaging; normalized: neutral wells 0, TNF-alpha wells 100; activation, % at 7.58 µM; actives 0.37% (n = 260,000); AID 686992;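 active = mean E-selectin-positive cell signal at least 10% of the positive control, reached in at least 60% of replicates, without over 20% cell loss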
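assay system = HUVEC, human umbilical vein endothelial cells | input = 3,000 HUVEC seeded per well | medium = EGM-2 growth medium on 0.1% gelatin-coated wells | dosing = one compound dose added by pin transfer | signal = immunofluorescence imaging | read-out basis = % PE-positive cells | control set = TNF-alpha, DMSO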
* hit, by the source's call; · = no result shown; ! = repeats disagree.

SMILES	rRNA inh HTS	FN deposit inh	C2C12 statin	FGF22 binding	SIRT5 block	E-sel inducer
CN1CCN(c2ccc(S(=O)(=O)C(F)(F)F)cc2[N+](=O)[O-])CC1	3	-4	·	0	21*	-1
O=C(Cc1cccnc1)N1CCCCN2[C@H](CO)[C@@H](c3ccc(/C=C/c4ccccc4)cc3)[C@H]2C1	-59	·	·	0	-2	-1
COC(=O)[C@@H]1[C@@H](CO)[C@@H]2Cn3c(cccc3=O)[C@H]1N2C(=O)C1CCCC1	0	·	2	-1	0	0
Cc1c(N=Nc2c(O)n(-c3ccc(Br)cc3)c(=O)[nH]c2=O)c(=O)n(-c2ccccc2)n1C	-35*	0	·	0	3	·
Cc1ccccc1C(=O)N1Cc2ccccc2-n2nncc2C1	10	-4	9	0	2	8
COc1ccc(C(CNC(=O)Cc2ccc(Cl)c(Cl)c2)N2CCCCC2)cc1 (stereo not drawn)	-32	-14	4	0	-1	0
Clc1cc(Cl)cc(NC2=NCCS2)c1	-26*	7	·	0	-1	0
O=C(Cc1ccccn1)N1CCCCN2[C@H](CO)[C@@H](c3ccc(C#Cc4ccccc4)cc3)[C@@H]2C1	-59	·	·	0	-2	-1
O=C(c1cccnc1)N1Cc2ccccc2-n2nncc2C1	5	2	9	44*	·	0
COc1cccc(-c2sc3ccccc3c2-c2ccc(OCCN3CCOCC3)cc2)c1	11	1	-6	0	-1	0
Cc1cccc(OP(=O)(Nc2ccc(F)cc2)Oc2cccc(C)c2)c1	-33	-7	·	43*	0	4
O=C1NC(=O)N(Cc2ccco2)C(=O)/C1=C/C=C/c1ccco1	2	6	·	0	15*	·
O=C1NC(=O)N(c2ccccc2)C(=O)/C1=C/C=C/c1ccco1	10	-16	35	0	5	·
CN1C[C@@H]2N[C@H](C1)C2c1ccc(Br)cc1 (stereo partly drawn)	1	-5	·	·	·	·
O=C(CN1CCCC1)Nc1ccc(Cl)cc1C(=O)c1ccccc1	9	2	·	0	15*	1
COC(=O)[C@H]1[C@H](CO)[C@H]2Cn3c(ccc(-c4ccccc4F)c3=O)[C@@H]1N2Cc1ccncc1	-2	·	-8	0	2	0
COc1ccc(F)cc1C(=O)C1CCCN(Cc2ccc(O)cc2)C1 (stereo not drawn)	2	-4	9	0	17*	·
O=C1CC2OCC=C3CN4CCC56c7cc([N+](=O)[O-])ccc7N1C5C2C3CC46 (stereo not drawn)	11	0	3	0	5	·
CC(C)n1nnnc1CN1CCN(C)CC1	·	·	99*	·	·	·
CN1/C(=C\C=C2C(=O)NC(=O)NC2=O)C(C)(C)c2ccccc21	21	-10	·	0	1	·
N#CC1=C(N)Oc2c(c(=O)oc3ccccc23)C1c1cccnc1 (stereo not drawn)	·	3	·	·	·	·
CC=Cc1ccc2n(c1=O)C[C@H]1[C@H](CO)[C@@H](C(=O)OC)[C@@H]2N1CC1CCOCC1 (mixture of isomers)	1	·	-4	0	1	0
CN(C)c1ccc(/C=C/C=C2/C(=O)NC(=O)N(c3ccccc3)C2=O)cc1	·	1	·	44*	-3	14
C=C1C(C)C2C(Cc3ccccc3)NC(=O)C23C(OC(C)=O)C=CC(C)(O)CC(C)CC=CC3C1O (stereo not drawn)	21	45*	·	0	-4	0
C=C1C(=O)O[C@@H]2C[C@@H](C)[C@@H]3C4OC4C(=O)[C@@]3(C)[C@@H](O)[C@H]12 (stereo partly drawn)	-1	12	80*	0	·	1
SMILES	rRNA inh HTS	FN deposit inh	C2C12 statin	FGF22 binding	SIRT5 block	E-sel inducer
O=C(NCCO)c1nsnc1NCCCl	10	9	·	43*	3	0
COC(=O)[C@@H]1[C@@H](CO)[C@@H]2Cn3c(cccc3=O)[C@H]1N2Cc1nccs1	-1	·	-32	0	-1	0
O=C(COC(=O)c1cc(Br)cc(Br)c1O)NC12CC3CC(CC(C3)C1)C2	-16	2	-2	1.7*	·	0
O=P(Nc1ccccc1)(Oc1ccccc1)Oc1ccccc1	-5	6	·	0	-6	0
O=C1NCN(c2ccccc2)C12CCN(C(c1ccccc1)c1nnnn1Cc1ccccc1)CC2 (stereo not drawn)	-21*	-5	-2	-1	·	-1
COc1ccc(-n2c(/C=C/c3ccc(O)c(O)c3)nc3ccccc3c2=O)cc1	-21*	-1	3	0	4	·
Cc1ccccc1-c1ccc([C@H]2[C@@H](CO)N3CCCCN(C(=O)Cc4ccccn4)C[C@@H]23)cc1	-3	·	·	0	2	0
CC(C)OC(=O)Nc1ccc(N=C(N)N[N+](=O)[O-])cc1	10	2	0	43*	-1	1
C/C=C/c1ccc([C@@H]2[C@H](CO)N3CCCCN(C(=O)Cc4cccnc4)C[C@@H]23)cc1	1	0	5	0	-2	0
O=C1C(=O)c2ccccc2-c2ccccc21	·	56*	-239	-1	-1	0
CN1/C(=C\C=Nc2ccccc2)C(C)(C)c2ccccc21	·	-2	85*	·	·	·
O=C1CNC[C@H]2[C@@H](c3ccc(Br)cc3)[C@@H](CO)N12	-1	-7	·	0	-2	·
CC[C@H](C)[C@@H]1NC(=O)CNC(=O)c2csc(n2)[C@H](C(C)(C)O)OC(=O)C(C)(C)[C@H](CCCC(C)(Cl)Cl)OC(=O)c2csc1n2	-2	48*	-72	0	6	0
CCN(CC)c1ccc(N=Cc2c(O)n(CCc3ccc(OC)c(OC)c3)c(=O)[nH]c2=O)cc1	·	-3	·	·	·	·
O=C([C@H]1N[C@H]2c3cccc(=O)n3C[C@H]2[C@@H]1CO)N1CCCCC1	2	4	·	·	·	·
COC(=O)[C@H]1[C@H](CO)[C@H]2Cn3c(ccc(/C=C/c4ccccc4)c3=O)[C@@H]1N2C(=O)C1CC1	-5	·	6	0	-114	0
CC(C)(O)/C=C/C(=O)C(C)(O)C1C(O)CC2(C)C3CC=C4C(C=C(O)C(=O)C4(C)C)C3(C)C(=O)CC12C (stereo not drawn)	12	46*	·	0	·	-1
Cc1ccccc1N1C(=O)NC(=O)/C(=C\c2cnn(-c3ccccc3)c2)C1=O	16	-1	·	0	20*	0
CCOC(=O)c1c(C)n(CC(O)CN2CCOCC2)c2cc(Br)c(OC)cc12 (stereo not drawn)	-42*	5	·	0	-2	-4
